Activity calls are given as the source filed them.
Experiments:
[1] = Clearance in rat hepatic microsomes at 2 uM measured up to 60 mins in presence of NADPH generating system by LC-MS/MS analysis; type: ADME, Microsome; conditions: liver microsomes
[2] = Clearance in Beagle dog at 0.25 mg/kg, iv administered as 30 mins infusion by HPLC-MS analysis; type: ADME, organism-based, Canis lupus familiaris; conditions: in vivo
Method in brief: (§1)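 30-min intravenous infusion: Sprague Dawley rats 1 mg/kg, beagle dogs 0.25 mg/kg, cynomolgus monkeys 0.1 mg/kg; n = 3 per species, reported as mean ± SD.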

[3] = Clearance in cynomolgus monkey at 0.1 mg/kg, iv administered as 30 mins infusion by HPLC-MS analysis; type: ADME, organism-based, Macaca fascicularis; conditions: in vivo; method in brief: as §1
[4] = Drug excretion in bile duct-cannulated Sprague-Dawley rat urine; type: ADME; conditions: in vivo
[5] = molecular target: T1, Interferon-induced helicase C domain-containing protein 1 (Homo sapiens) (UniProt Q9BYX4); assay: Agonist activity at human MDA5 expressed in HEK293 cells assessed as induction of IFN-inducible ISG54 promoter activity up to 10 uM after overnight incubation by secreted lucia luciferase reporter gene assay; type: cell-based; conditions: dose microM <=10
T1 sequence (whole entry): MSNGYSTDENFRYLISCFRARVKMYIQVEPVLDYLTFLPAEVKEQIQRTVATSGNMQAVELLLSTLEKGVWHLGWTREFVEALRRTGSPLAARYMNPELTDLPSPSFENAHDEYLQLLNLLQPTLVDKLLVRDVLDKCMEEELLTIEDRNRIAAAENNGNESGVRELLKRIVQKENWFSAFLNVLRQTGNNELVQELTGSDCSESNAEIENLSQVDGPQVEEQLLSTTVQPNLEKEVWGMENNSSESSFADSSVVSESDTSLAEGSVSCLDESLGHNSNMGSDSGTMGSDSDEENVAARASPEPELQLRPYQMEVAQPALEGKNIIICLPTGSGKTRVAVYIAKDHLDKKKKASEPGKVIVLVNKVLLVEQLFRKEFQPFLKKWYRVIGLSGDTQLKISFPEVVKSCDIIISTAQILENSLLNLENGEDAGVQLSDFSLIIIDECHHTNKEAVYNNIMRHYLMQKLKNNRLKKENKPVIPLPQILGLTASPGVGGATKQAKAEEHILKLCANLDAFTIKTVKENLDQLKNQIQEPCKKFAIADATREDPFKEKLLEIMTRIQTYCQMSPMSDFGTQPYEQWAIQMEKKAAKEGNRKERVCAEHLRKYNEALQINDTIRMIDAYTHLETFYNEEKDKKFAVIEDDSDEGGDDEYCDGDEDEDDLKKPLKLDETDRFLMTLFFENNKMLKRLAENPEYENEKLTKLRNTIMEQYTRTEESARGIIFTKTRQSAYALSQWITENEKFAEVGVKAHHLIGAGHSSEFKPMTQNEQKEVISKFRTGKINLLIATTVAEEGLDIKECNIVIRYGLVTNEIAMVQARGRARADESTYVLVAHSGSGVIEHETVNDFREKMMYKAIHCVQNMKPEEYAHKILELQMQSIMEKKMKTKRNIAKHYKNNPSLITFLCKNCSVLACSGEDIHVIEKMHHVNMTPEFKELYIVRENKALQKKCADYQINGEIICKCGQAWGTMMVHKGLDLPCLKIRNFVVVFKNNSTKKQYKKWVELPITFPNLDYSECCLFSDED
Method in brief: (§2)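 HEK293 cells stably expressing individual human TLRs or other innate immune receptors, used as reporter gene assays. Minimum effective concentration defined as the level giving a 3-fold rise over background.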

[6] = molecular target: T2, C-type lectin domain family 7 member A (Homo sapiens) (UniProt Q9BXN2); assay: Agonist activity at human Dectin1b expressed in HEK293 cells assessed as increase in NF-kappaB activation up to 10 uM incubated for 24 hrs by quanti-blue SEAP reporter gene assay; type: cell-based; conditions: dose microM <=10, time 24.0 hrs; method in brief: as §2
T2 sequence (whole entry): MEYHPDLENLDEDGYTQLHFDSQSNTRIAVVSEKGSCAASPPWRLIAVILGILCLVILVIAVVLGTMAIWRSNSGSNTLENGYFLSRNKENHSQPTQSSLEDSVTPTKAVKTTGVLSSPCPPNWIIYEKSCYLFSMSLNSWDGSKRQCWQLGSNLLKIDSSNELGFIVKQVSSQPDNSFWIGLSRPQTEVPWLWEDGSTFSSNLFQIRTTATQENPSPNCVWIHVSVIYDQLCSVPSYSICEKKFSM

Hepatitis B virus = assay: Antiviral activity against HBV infected in human primary hepatocytes; type: functional, organism-based; conditions: Primary hepatocyte
PBMC = assay: Immunomodulatory activity in human primary hepatocytes infected with HBV assessed as stimulation of CD8+T cell response to virus by measuring degradation of cccDNA treated with media from PBMC stimulated with 10 nM compound for 10 days; type: functional, cell-based; conditions: time 10.0 day

In the case of CCCC[C@](C)(CO)Nc1nc(N)nc2cc(F)cnc12 [SELGANTOLIMOD], the CLhep predicted at 2 µM [1] is reported as 50 mL/min/kg, the clearance [2] is reported as 20 mL/min/kg and the clearance [3] is reported as 103 mL/min/kg. The Drug excretion [4] was “Active”, the Activity [5] was “inactive” and the Activity [6] was “inactive”. For the same compound, the Activity (Hepatitis B virus) was “inactive” and the Activity (PBMC) was “inactive”.
